The results in this text go back to ChEMBL document CHEMBL1126594, “Studies directed toward the design of orally active renin inhibitors. 1. Some factors influencing the absorption of small peptides” (J Med Chem, 1993).

Data set [1] is described as follows: Peak plasma drug level after intraduodenal administration at a dose 10 mg/kg from systemic circulation in salt-depleted cynomolgus monkeys using HPLC assay. The class given is ADME, organism-based, Macaca fascicularis. Further details: dose 10 mg/kg, route intraduodenal. Conditions: cynomolgus monkey, read-out: Activity. An outline of the steps:
(§1)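 Salt-depleted cynomolgus monkeys, anesthetized, n = 4; 10 mg/kg intraduodenal in ethanol/HCl (110 mol %) diluted with aqueous hydroxypropyl methylcellulose (25% ethanol final, 10 mg/mL). 5-h experiment, systemic and portal sampling. Plasma (0.40 mL) mixed with 10% Na2CO3, extracted with ethyl acetate, assayed by HPLC; recoveries 75-85%. AUC as ng h/mL; mean ± SEM.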

A short description of data set [2]: Plasma level by the renin inhibition assay from samples taken at 30 minutes from portal circulation by administering 10 mg/kg intraduodenally to the rat.
Data set [3] in a line: Partition coefficient (logD7.4). Conditions: octanol/water, pH 7.4.
Data set [4] is described as follows: Plasma level by the renin inhibition assay from samples taken at 30 minutes from systemic circulation by administering 10 mg/kg intraduodenally to the rat.
Data set [5] can be described thus: Integrated area under the plasma drug level-time curve after intraduodenal administration at a dose 10 mg/kg from systemic circulation in salt-depleted cynomolgus monkeys using HPLC assay. It counts as ADME, organism-based, Macaca fascicularis. To be noted: cynomolgus monkey. The arrangement: dose 10 mg/kg, route intraduodenal. An outline of the steps: as §1
A short description of data set [6]: Plasma level by the renin inhibition assay from samples taken at 10 minutes from systemic circulation by administering 10 mg/kg intraduodenally to the rat.
Data set [7] is described as follows: Plasma level by the renin inhibition assay from samples taken at 10 minutes from portal circulation by administering 10 mg/kg intraduodenally to the rat.
Data set [8] can be described thus: Integrated area under the plasma drug level-time curve after intraduodenal administration at a dose 10 mg/kg from portal circulation in salt-depleted cynomolgus monkeys using HPLC assay. It counts as ADME, organism-based, Macaca fascicularis. Further details: dose 10 mg/kg, route intraduodenal. Conditions: cynomolgus monkey. The method, boiled down: as §1
The nature of data set [9]: Peak plasma drug level after intraduodenal administration at a dose 10 mg/kg from portal circulation in salt-depleted cynomolgus monkeys using HPLC assay. The arrangement: dose 10 mg/kg, route intraduodenal. The class given is ADME, organism-based, Macaca fascicularis. To be noted: cynomolgus monkey, read-out: Activity. The method, boiled down: as §1

On to `CCN1C[C@@H]([C@H](O)[C@H](CC2CCCCC2)NC(=O)[C@H](Cc2cscn2)NC(=O)[C@@H](CC(=O)N2CCOCC2)Cc2ccccc2)OC1=O`, for which the Cmax in data set [1] is 360 ng/mL; in data set [9], 3200 ng/mL. Also, the concentration at 0.5 h in data set [2] was 1100 ng/mL; in data set [4], 300 ng/mL. In [3], the logD is 2.83. Moreover, the values for the AUC in data set [5] and in data set [8] were 770 ng·h/mL and 3800 ng·h/mL, respectively. Moreover, the concentration at 10 min came to 320 ng/mL in data set [6] and 1900 ng/mL in data set [7].
